Screening results: PubChem, several laboratories
KLK5 inh – kallikrein 5 (human) inhibition; inhibition, % at 5 µM; actives 0.59% (n = 210,000); Q9Y337; recombinant hK5, fluorogenic AMC substrate cleavage;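 active means inhibition of 40% or more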;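 further: 0% = enzyme controls without compound and 100% = no-enzyme blanks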
Target sequence (Q9Y337 67-293 limits assumed): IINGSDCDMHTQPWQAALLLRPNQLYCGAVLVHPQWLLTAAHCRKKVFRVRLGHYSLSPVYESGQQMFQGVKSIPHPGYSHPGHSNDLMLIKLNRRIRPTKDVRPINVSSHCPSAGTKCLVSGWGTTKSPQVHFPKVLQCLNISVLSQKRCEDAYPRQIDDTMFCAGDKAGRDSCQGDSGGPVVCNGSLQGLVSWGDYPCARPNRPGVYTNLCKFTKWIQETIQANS
FXIIa inh 1536 – blocks human coagulation factor XIIa protease activity | P00748 | purified FXIIa, Boc-QGR-AMC fluorogenic substrate, 2 h | inhibition, % at 5 µM | actives 0.3% (n = 220,000) | AID 800; in the data active means inhibition above about 40%;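 further: 0% = enzyme with no compound and 100% = blank without enzyme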
FXIa inh 1536 – blocks human coagulation factor XIa protease activity; inhibition, % at 5 µM; purified FXIa, Boc-Glu-Ala-Arg-AMC fluorogenic substrate; AID 798; actives 0.14% (n = 220,000); P03951;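 active means inhibition of at least 40%; inactive means inhibition below 40%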;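 further: fluorescence of freed AMC excited at 355 nm; 0% = enzyme without compound and 100% = no enzyme blank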
TbHK1 inh – T. brucei hexokinase 1 inhibition. actives 0.11% (n = 220,000). recombinant TbHK1, G6PDH-coupled NADH A340. inhibition, % at 10 µM. AID 1430;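 active means inhibition of 50% or more in the single-dose primary screen; inactive means inhibition below 50%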
thrombin 1536 – blocks human thrombin protease activity; AID 1046; inhibition, % at 5 µM; actives 0.26% (n = 220,000); alpha-thrombin, Boc-VPR-AMC fluorogenic substrate cleavage; P00734;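 active means inhibition at or above 40%; inactive means inhibition below 40%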;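 further: 0% = enzyme with no compound and 100% = wells without enzyme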
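System: Human alpha-thrombin protein | Medium: pH 7.5 Tris (50 mM) with NaCl 150 mM, Tween 20 0.05% | Times: Enzyme reaction carried out at room temperature | Detection: AMC fluorescence, 355/460 nm | Evaluation: Percent inhibition scaled between no-compound controls and no-enzyme blanks | Benchmarks: Enzyme without compound as high, wells lacking enzyme as low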
* hit, by the source's call; . = no result given. Most compounds without a hit are left out; they make up all but 1.1% or so of the library.

SMILES | KLK5 inh | FXIIa inh 1536 | FXIa inh 1536 | TbHK1 inh | thrombin 1536
Cc1cc(-c2nc3ncccc3o2)ccc1NC(=S)NC(=O)C(C)C | 20 | . | 37 | 10 | 40*
CCCCOc1ccc(-c2nnn(C(C)(C)C(=O)OC)n2)cc1 | 140* | -3 | -11 | 1 | 2
O=C(N/N=C/C(Cl)=C\c1ccccc1)c1cnccn1 | 56* | 18 | 7 | -68 | 17
O=C(CNCc1ccccn1)Nc1cc(C(F)(F)F)ccc1N1CCOCC1 | 39 | 41* | 30 | -1 | 9
Cc1noc(C)c1COC(=O)c1ccccc1NC(=O)c1ccco1 | 3 | 12 | 1 | 1 | 0
Cc1c(C(=O)N(Cc2ccccc2)Cc2cccs2)cnn1-c1ccc(Cl)cc1 | 44* | 107* | 21 | 13 | 9
Cc1ccccc1NC(=O)C1CC(=O)N(c2ccccc2F)C1 (centres undefined) | 40 | 15 | 11 | 3 | 20
Cc1c(CN(C)C(=O)/C=C/c2ccc([N+](=O)[O-])cc2)cnn1C | -7 | 7 | 10 | -20 | 9
CC1(C)C2C/C(=N\O)C(C)(/[N+]([O-])=C/c3cccc([N+](=O)[O-])c3)CC21 (centres undefined) | -23 | -6 | -7 | -5 | 2
COc1cccc(CN(C(=O)/C=C/c2ccc(Cl)cc2)C2CCS(=O)(=O)C2)c1 (centres undefined) | -2 | 5 | -2 | 1 | -5
COC(=O)c1cc(OC)nc2ccc(Br)cc12 | -1 | 7 | 2 | -5 | -5
CCOC(=O)C1CCCN(C(=O)c2cc(-c3ccc(C)cc3)on2)C1 (centres undefined) | -14 | -5 | -5 | 2 | 1
COc1ccc(S(=O)(=O)n2nc(OC(=O)c3ccncc3)cc2N)cc1 | 1 | 7 | 2 | -7 | 1
CCC(Sc1nc2sc(C(=O)OC)c(C)c2c(=O)n1N)C(=O)NCC1CCCO1 (centres undefined) | 43* | 29 | 14 | -27 | 18
COCc1cc(=O)[nH]c(-c2ccccc2)n1 | 3 | 8 | 0 | 6 | 0
Cn1ncc(Oc2ccc([N+](=O)[O-])cc2)c(Cl)c1=O | 71* | 42* | 25 | -15 | -1
O=C(CSc1nc2ncccc2[nH]1)c1cccc([N+](=O)[O-])c1 | 2 | 14 | 3 | 1 | -6
CS(=O)(=O)c1nc(-c2ccc(Br)cc2)n[nH]1 | -2 | 98* | 3 | 2 | -6
N#C/C(=C\c1cccnc1)c1nc2ccccc2[nH]1 | 39 | 32 | 63* | -24 | 11
N#CCc1nc2ccccc2c(=O)[nH]1 | 0 | 9 | 3 | 1 | -5
COc1ccc(NC(=O)c2ccco2)cc1NC(=O)c1ccco1 | 4 | -8 | -8 | -4 | 10
CC(C)C[C@@H]1NC(=O)[C@H](Cc2ccc(O)cc2)NC(=O)[C@H](CCC(N)=O)NC(=O)c2cc([N+](=O)[O-])cc(I)c2NCC[C@@H](C(N)=O)NC1=O | -3 | 34 | 23 | -13 | 5
COc1ccc(C(=O)N(Cc2ccco2)Cc2cc3cc(C)ccc3[nH]c2=O)cc1OC | . | . | . | -12 | .
CCC(C)C(=O)Nn1c(C2CC2)nc2cc(OC)c(OC)cc2c1=O (centres undefined) | 13 | 6 | -2 | 3 | -4
COc1cccc(-c2nn(-c3ccccc3)cc2CN(C)Cc2ccno2)c1 | 20 | 4 | 2 | -12 | 2
SMILES | KLK5 inh | FXIIa inh 1536 | FXIa inh 1536 | TbHK1 inh | thrombin 1536
N#CCCC1CCCC=C1N(Cc1ccccc1)C(=O)C(Cl)Cl (centres undefined) | 34 | 27 | 57* | 1 | 1
CCn1ncc(Br)c1C(=O)Nc1cc([N+](=O)[O-])ccc1C | 3 | 23 | 19 | -1 | 54*
O=c1c(-c2ccc(Cl)cc2)cnc2n1CCS2 | -11 | 1 | -4 | -11 | 0
O=C(Oc1ccc2c(=O)c(Cl)coc2c1)c1cccnc1 | -10 | 30 | 66* | -23 | 23
COc1ccc(OCCCc2c(C)n[nH]c2C)cc1 | 55* | -11 | -6 | -10 | 25
CCOC(=O)Cc1csc(SCn2nnc3ccccc3c2=O)n1 | -3 | 17 | 5 | -5 | 0
CCc1cc(-c2[nH]ncc2-c2nc3ccccc3n2C)c(O)cc1O | 21 | 14 | 75* | -1 | 17
S=c1[nH]nc(-c2ccncc2)n1/N=C/C=C/c1ccco1 | 30 | 74* | 28 | -23 | 37
